Results: article PMC3180826 (ACS chemical neuroscience, 2010)
Changes are numbered by the printed parent chain. Blank lines part the entries; values can stand above or below the compound they belong to.

What was measured:
M5 = biological target: T1, M5 (Homo sapiens, UniProt P08912); assay: Antagonism of EC80 ACh response, calcium mobilization, M5; format: cell-based; details: read-out: M5 antagonism IC50; attenuation of EC80 ACh response
T1 sequence (P08912 1-532): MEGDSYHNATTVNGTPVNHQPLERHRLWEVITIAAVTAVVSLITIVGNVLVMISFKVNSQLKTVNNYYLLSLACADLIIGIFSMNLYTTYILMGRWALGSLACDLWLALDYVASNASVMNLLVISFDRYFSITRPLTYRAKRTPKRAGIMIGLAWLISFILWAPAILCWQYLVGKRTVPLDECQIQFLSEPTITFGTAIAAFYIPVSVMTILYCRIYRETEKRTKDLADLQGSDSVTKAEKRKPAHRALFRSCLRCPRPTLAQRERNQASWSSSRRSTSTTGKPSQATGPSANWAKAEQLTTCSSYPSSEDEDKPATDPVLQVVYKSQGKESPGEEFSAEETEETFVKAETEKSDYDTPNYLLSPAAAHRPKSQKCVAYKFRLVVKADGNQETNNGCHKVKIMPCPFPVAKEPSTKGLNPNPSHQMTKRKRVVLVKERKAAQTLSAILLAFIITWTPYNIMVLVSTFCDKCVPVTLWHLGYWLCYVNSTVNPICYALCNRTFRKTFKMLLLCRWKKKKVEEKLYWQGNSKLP

M2 = biological target: T2, M2 (Homo sapiens, UniProt P08172); assay: Antagonism of EC80 ACh response, calcium mobilization, M2; format: cell-based; details: read-out: M2 antagonism IC50; attenuation of EC80 ACh response
T2 sequence (P08172 1-466): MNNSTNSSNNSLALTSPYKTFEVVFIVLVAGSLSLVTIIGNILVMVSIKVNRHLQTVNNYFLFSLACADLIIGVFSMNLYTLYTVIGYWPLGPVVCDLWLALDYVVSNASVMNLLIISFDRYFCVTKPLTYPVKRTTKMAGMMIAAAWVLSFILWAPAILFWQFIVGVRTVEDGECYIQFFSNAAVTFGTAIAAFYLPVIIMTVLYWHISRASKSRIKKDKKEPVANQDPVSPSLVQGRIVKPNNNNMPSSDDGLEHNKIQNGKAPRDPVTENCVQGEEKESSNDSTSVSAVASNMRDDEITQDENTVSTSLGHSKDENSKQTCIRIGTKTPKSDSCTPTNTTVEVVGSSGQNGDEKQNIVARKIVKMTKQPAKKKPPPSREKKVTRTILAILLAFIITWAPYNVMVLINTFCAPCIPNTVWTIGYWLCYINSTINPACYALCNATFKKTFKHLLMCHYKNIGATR

rM1 receptor = biological target: T3, rM1 receptor (Rattus norvegicus, UniProt P08482); assay: Calcium mobilization assay, CHO-K1 cells stably expressing rM1; format: cell-based; details: for M1 potency and efficacy (SAR statement): substitution around the benzyl ring; for EC50: read-out: M1 EC50
T3 sequence (P08482 1-460): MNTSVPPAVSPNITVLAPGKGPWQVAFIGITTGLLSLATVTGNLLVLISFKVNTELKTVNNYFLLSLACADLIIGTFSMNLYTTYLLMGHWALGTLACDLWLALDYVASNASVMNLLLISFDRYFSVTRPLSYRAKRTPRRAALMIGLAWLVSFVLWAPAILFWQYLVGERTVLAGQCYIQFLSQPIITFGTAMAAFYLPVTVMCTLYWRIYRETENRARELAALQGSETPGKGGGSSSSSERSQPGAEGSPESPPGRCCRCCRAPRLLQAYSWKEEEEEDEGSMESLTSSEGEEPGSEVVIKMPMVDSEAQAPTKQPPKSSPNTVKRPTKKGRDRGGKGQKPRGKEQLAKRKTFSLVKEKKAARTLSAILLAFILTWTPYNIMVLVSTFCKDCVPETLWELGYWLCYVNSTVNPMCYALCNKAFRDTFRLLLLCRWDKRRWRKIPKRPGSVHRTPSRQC

rM1 Y381A = biological target: T4, rM1 Y381A (Rattus norvegicus, UniProt P08482, Y381A); assay: Calcium mobilization in rM1 Y381A; format: cell-based; details: for potency at M1 Y381A compared with WT M1: M1Y381A CHO cells vs WT M1 CHO cells
T4 sequence (P08482 1-460 Y381A): T3 sequence (P08482 1-460) with Y381A

M1 = biological target: T5, M1 (Rattus norvegicus, UniProt P08482); assay: HTS confirmation concentration-response in M1-CHO cells; format: cell-based; details: for sensitivity to block by atropine: concentration series in the presence of atropine; for EC50: read-out: M1 EC50, from the DPI DMSO stock
T5 sequence (P08482 1-460): T3 sequence (P08482 1-460)

hM3 = hM3 (Homo sapiens, UniProt P20309); assay: Calcium mobilization assay, agonist mode, M3; format: cell-based; details: up to 30 μM
Summary of the method: (§1)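 CHO-K1 cells stably expressing hM2/Gqi5 or rM4/Gqi5 (6 × 10^4 cells/well), or hM3 or hM5 (5 × 10^4 cells/well), were cultured overnight at 37 °C in 5% CO2. Cells were loaded with 2 μM Fluo-4 AM for 1 h at 37 °C in HBSS with 20 mM HEPES and 2.5 mM probenecid, pH 7.4. Eight-point test compound concentration series were added at 19 s of a 130 s read. Calcium flux was read as fluorescence fold over basal.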

rM4 = biological target: T6, rM4 (Rattus norvegicus, UniProt P08485); assay: Calcium mobilization assay, agonist mode, M4; format: cell-based; details: up to 30 μM
T6 sequence (P08485 1-478): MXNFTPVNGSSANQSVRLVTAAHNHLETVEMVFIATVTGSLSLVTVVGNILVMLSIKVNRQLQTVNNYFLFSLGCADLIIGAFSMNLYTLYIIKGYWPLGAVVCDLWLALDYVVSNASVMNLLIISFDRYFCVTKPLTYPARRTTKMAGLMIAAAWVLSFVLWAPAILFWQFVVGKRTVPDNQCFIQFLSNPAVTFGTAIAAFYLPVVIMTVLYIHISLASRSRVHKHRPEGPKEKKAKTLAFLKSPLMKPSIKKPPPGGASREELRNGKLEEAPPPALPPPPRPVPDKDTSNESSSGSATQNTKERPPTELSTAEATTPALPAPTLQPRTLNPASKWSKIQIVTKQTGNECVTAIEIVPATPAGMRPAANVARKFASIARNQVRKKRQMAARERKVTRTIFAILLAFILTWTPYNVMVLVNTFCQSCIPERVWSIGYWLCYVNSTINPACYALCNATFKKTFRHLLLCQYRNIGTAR
Summary of the method: as §1

hM5 = biological target: T7, hM5 (Homo sapiens, UniProt P08912); assay: Calcium mobilization assay, agonist mode, M5; format: cell-based; details: up to 30 μM
T7 sequence (P08912 1-532): T1 sequence (P08912 1-532)
Summary of the method: as §1

hM2 = biological target: T8, hM2 (Homo sapiens, UniProt P08172); assay: Calcium mobilization assay, agonist mode, M2; format: cell-based; details: up to 30 μM
T8 sequence (P08172 1-466): T2 sequence (P08172 1-466)
Summary of the method: as §1

[1] = tested on: scopolamine-induced deficits in contextual fear conditioning; assay: Contextual fear conditioning, scopolamine-induced deficit; format: in vivo; details: rat; for effect on acquisition of contextual fear conditioning response: 0.2 mg/kg s.c., 15 minutes prior to training, 0.2 mg/kg
Summary of the method: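 Male Sprague–Dawley rats (380–420 g) were habituated to vehicle injections for 2 days. Test compound (1–10 mg/kg ip) was given 30 min before training, and scopolamine (0.2 mg/kg sc) or vehicle 15 min before. Training used two 1 s, 0.5 mA footshocks 2.5 min apart, with a vanilla odour cue. At 24 h, video-scored freezing over 7 min was expressed as percent. Groups had 3–4 rats; one-way ANOVA with Dunnett's test against vehicle/scopolamine.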

Aqueous solubility = format: physicochemical; details: water
[2] = Plasma-brain exposure profile PK study; format: in vivo; details: rat
Summary of the method: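 Test compound was dissolved in sterile water at 5 mg/mL and dosed at 10 mg/kg ip in male Sprague–Dawley rats (225–250 g). Plasma and brain were collected at 0.5, 1, 2, 4 and 8 h, with three rats per time point. Brains were homogenized 1:3 in PBS, and samples were extracted by acetonitrile/0.1% formic acid precipitation with internal standard. Quantification was by LC-MS/MS SRM (10–2000 ng/mL calibration), with noncompartmental analysis.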

[3] = rM1 CHO-K1, calcium mobilization

Sequence of hM3 (P20309 whole entry): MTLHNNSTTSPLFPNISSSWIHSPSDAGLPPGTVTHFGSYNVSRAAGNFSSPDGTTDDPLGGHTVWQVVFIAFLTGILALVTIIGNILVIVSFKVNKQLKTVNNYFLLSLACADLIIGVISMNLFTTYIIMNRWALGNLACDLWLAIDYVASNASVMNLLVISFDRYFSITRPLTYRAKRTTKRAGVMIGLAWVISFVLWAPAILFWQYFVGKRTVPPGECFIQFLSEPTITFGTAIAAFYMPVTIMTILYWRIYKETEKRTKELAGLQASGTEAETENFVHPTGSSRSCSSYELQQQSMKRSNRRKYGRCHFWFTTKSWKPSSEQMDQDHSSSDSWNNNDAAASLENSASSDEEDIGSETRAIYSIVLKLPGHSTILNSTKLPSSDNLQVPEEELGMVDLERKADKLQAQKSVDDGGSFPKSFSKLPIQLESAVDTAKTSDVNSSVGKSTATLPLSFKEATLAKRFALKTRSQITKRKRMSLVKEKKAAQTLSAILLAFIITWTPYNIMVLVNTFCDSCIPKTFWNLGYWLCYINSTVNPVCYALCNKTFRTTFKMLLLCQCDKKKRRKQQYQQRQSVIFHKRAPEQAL

Compound: Cc1ccccc1CN1CCC(N2CCC(n3c(=O)[nH]c4ccccc43)CC2)CC1 [TBPB]
IC50 (M5): 10100 nM
IC50 (M2): 1100 nM

Compound: CCOC(=O)N1CCC(NCCNC(=O)c2cccc(F)c2)CC1.O=C(O)C(F)(F)F [VU0359995]
M1 potency and efficacy (SAR statement) (rM1 receptor): retaining substantial potency and efficacy

Compound: Clc1ccc2c(c1)N=C(N1CCNCC1)c1ccccc1N2 [NDMC, N-desmethylclozapine, reference compound]
potency at M1 Y381A compared with WT M1 (rM1 Y381A): potency similar to that observed in cells expressing WT M1

selectivity for M1 vs. M4 (M1; M1-CHO vs M4/Gqi5 CHO cells): > 50 fold
sensitivity to block by atropine (M1): sensitive to block by atropine
EC50 (M1): ~1000 nM
agonist activity at M3 (hM3): no alteration was detected in baseline
agonist activity at M4 (rM4): no alteration was detected in baseline
agonist activity at M5 (hM5): no alteration was detected in baseline
EC50 (rM1 receptor; [3]): 1740 nM
rM1 Y381A AChmax (maximal efficacy) (rM1 Y381A; rM1 Y381A cells): 44.69 % max
EC50 (rM1 Y381A; read-out: rM1 Y381A EC50, rM1 Y381A cells): 1230 nM
agonist activity at M2 (hM2): no alteration was detected in baseline
Compound: CCOC(=O)N1CCC(NCCNC(=O)c2cccs2)CC1 [VU0177548]

Compound: CCOC(=O)N1CCC(NCCNC(=O)c2ccc(F)cc2)CC1.O=C(O)C(F)(F)F [VU0359993]
M1 potency and efficacy (SAR statement) (rM1 receptor): retaining substantial potency and efficacy

Compound: CN1[C@@H]2C[C@@H](OC(=O)[C@H](CO)c3ccccc3)C[C@H]1[C@@H]1O[C@@H]12 [scopolamine]
effect on acquisition of contextual fear conditioning response [1]: significant disruption
effect on acquisition of contextual fear conditioning response ([1]; listed as Scopolamine): robust disruption

Compound: CCOC(=O)N1CCC(NCCNC(=O)c2cccc(OC)c2)CC1.O=C(O)C(F)(F)F [VU0360014]
M1 potency and efficacy (SAR statement) (rM1 receptor): retaining substantial potency and efficacy

agonist activity at M3 (hM3): no activity
solubility (Aqueous solubility): > 25 mg/mL
agonist activity at M4 (rM4): no activity
Kp ([2]; male, Sprague-Dawley, brain and plasma, ip, 10 mg/kg): 1.46
brain level ([2]; 10 mg/kg i.p., brain): 4338.90 ± 1071.20 ng/mL
plasma level ([2]; 10 mg/kg i.p., plasma): 1053.49 ± 276.03 ng/mL
central penetrance ([2]; i.p. administration): centrally-penetrant
agonist activity at M5 (hM5): no activity
ACh Max efficacy (rM1 receptor; [3]): 80.52 % ACh Max
agonist activity at M2 (hM2): no activity
Compound: CCOC(=O)N1CCC(NCCNC(=O)c2ccccc2C)CC1 [VU0357017, ethyl 4-(2-(2-methylbenzamido)ethylamino)piperidine-1-carboxylate]
potency at M1 Y381A compared with WT M1 (rM1 Y381A): potencies similar to those observed in WT M1 CHO cells
reversal of scopolamine-induced deficits in contextual fear conditioning ([1]; 10 mg/kg i.p., scopolamine 0.2 mg/kg s.c., p < 0.05): significant reversal

sensitivity to block by atropine (M1): sensitive to block by atropine
EC50 (M1): ~1000 nM
agonist activity at M3 (hM3): no alteration was detected in baseline
agonist activity at M4 (rM4): no alteration was detected in baseline
agonist activity at M5 (hM5): no alteration was detected in baseline
EC50 (rM1 receptor; [3]): 804 nM
rM1 Y381A AChmax (maximal efficacy) (rM1 Y381A; rM1 Y381A cells): 45.80 % max
agonist activity at M2 (hM2): no alteration was detected in baseline
Compound: CCOC(=O)N1CCC(NCCNC(=O)c2ccccc2Cl)CC1 [VU0207811]
